# Assay outcomes deposited in PubChem by Sanford-Burnham Center for Chemical Genomics.
# Hits are enriched below; roughly 3.9% of the tested compounds scored in any of these assays.
# tim10-1 inh – tim10-1 yeast growth inhibition; S. cerevisiae tim10-1 ts strain growth, BacTiter-Glo, 24 h; inhibition, % at 20 µM; actives 2.2% (n = 330,000); AID 463190;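 active = inhibition of at least 40%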;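 note: mutant grown at 25 °C; 0% = DMSO wells with yeast and 100% = wells holding no yeast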
# XBP1 UPR activ – activators of adaptive arm of unfolded protein response (XBP1); CHO-XBP1 luciferase reporter, IRE1-XBP1 UPR activation, luminescence; percent of tunicamycin response, DMSO as zero; activation, % at 20 µM; actives 0.33% (n = 330,000); AID 463104;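 active = versus positive control, 20 µM dose yields 30% or more activation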;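 note: 100% = tunicamycin at 10 µg/mL and 0% = DMSO only wells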
#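 Signal: luciferase luminescence; Assay system: CHO-XBP1 luciferase reporter cells; Amount: one thousand reporter cells per well; Dosing: 20 µM single concentration, DMSO 1%; Benchmarks: high control tunicamycin 10 µg/mL final, low control DMSO vehicle only; Schedule: 6 h compound exposure at 37 °C, 5% CO2; Evaluation: percent activation relative to tunicamycin reference.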
# tim23-1 inh – growth inhibitors of tim23-1 mutant yeast | AID 463212 | S. cerevisiae tim23-1 growth, BacTiter-Glo luminescence, 24 h | inhibition, % at 20 µM | actives 1.3% (n = 330,000);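 active = growth inhibition of the mutant yeast at or above 50%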;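 note: temperature-sensitive mutant grown at 25 °C; plate controls were DMSO-treated mutant yeast for no effect and medium wells lacking yeast for full effect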
# TIM10 inh – growth inhibitors of TIM10 yeast strain | S. cerevisiae TIM10 strain growth, BacTiter-Glo luminescence, 24 h | inhibition, % at 10 µM | actives 1.4% (n = 330,000) | AID 463195;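 active = inhibition of 40% or more at the single tested concentration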;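 note: wild-type TIM10 isogenic control strain grown at permissive 25 °C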
# CHOP UPR activ – apoptotic UPR (CHOP) activation | CHO-CHOP luciferase reporter, luminescence; percent of tunicamycin response over DMSO baseline | activation, % at 10 µM | actives 0.34% (n = 330,000) | AID 449763;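 active = at 10 µM dose, activation of 40% or more, normalized to positive control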;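 note: 100% = tunicamycin at 10 µg/mL and 0% = DMSO alone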
#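 System: CHO-CHOP luciferase reporter cell line | Buffer or medium: F12 medium containing 10% fetal bovine serum | Doses: One dose, 10 µM in 0.5% DMSO | Times: 6 h compound exposure at 37 °C after overnight seeding | Signal: Luciferase luminescence | Read-out: % activation vs tunicamycin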
# tim10-1 conf – tim10-1 yeast growth inhibition, confirmed | S. cerevisiae tim10-1 ts strain growth, BacTiter-Glo, 24 h | AID 463213 | shares compounds with tim10-1 inh | inhibition, % at 20 µM | actives 56% (n = 7,400);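 active = inhibition of yeast growth at or above a set limit in either of two repeat tests at 20 µM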;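 note: tim10-1 mutant grown at permissive 25 °C to find synthetic lethal compounds; 0% = DMSO yeast wells and 100% = medium wells without yeast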
# * marks the source's active call; other numbers are inactive results; nt = not tested or not shown.
SMILES,tim10-1 inh,XBP1 UPR activ,tim23-1 inh,TIM10 inh,CHOP UPR activ,tim10-1 conf
CCOC(=O)Nc1nc(C)c(C(=O)c2ccc(Cl)cc2)s1,9,2,-2,13,-3,nt
CCc1nnc(NC(=O)c2cc(-c3ccccn3)nc3ccc(Br)cc23)s1,83*,-4,7,-4,-3,-21
Cc1cc(O)c(C(=O)/C=C/c2ccc(C(C)C)cc2)c(=O)o1,43*,-5,43,31,7,33*
O=C(O)COc1ccc(/C=N/n2c(COc3ccccc3)nc3ccccc3c2=O)cc1,16,-4,16,-3,3,nt
CCOc1ccccc1C(=O)Nc1cc(OC)ccc1OC,43*,5,42,39,0,37*
COc1ccccc1CNC(=O)CN(C)CC(=O)Nc1ccccc1Br,-2,-4,9,-8,1,nt
NC(=O)COc1ccc(C(=O)/C=C2/C(=O)Nc3ccccc32)cc1,34,2,30,35,11,nt
CC(C)CC(=O)Nc1ccc(C(=O)COC(=O)C2CC(=O)N(Cc3ccccc3)C2)cc1 (stereo not drawn),-7,0,-6,-7,1,nt
O=C(c1ccc(-c2ccccc2Cl)o1)N1CCN(c2ccccc2O)CC1,44*,-2,48,16,1,28
Fc1ccc(N/N=C/C=C/c2ccccc2)c(F)c1,69*,6,28,10,4,49*
Cc1cccc(NC(=O)c2ccc([N+](=O)[O-])s2)n1,61*,-3,38,35,9,58*
O=C(Nc1ccccc1C(=O)NCc1ccccc1)c1ccco1,38,0,32,34,2,nt
CC1CCCC(N2C(=O)NC(NC(=O)c3ccco3)(C(F)(F)F)C2=O)C1C (stereo not drawn),47*,-2,21,7,0,26
CC(C)c1nnc(NC(=O)c2cccc(NC(=O)C(F)(F)F)c2)s1,-4,-4,13,-3,3,nt
COc1cc(OC)cc(C(=O)NCCCCc2ccccc2)c1,5,-2,18,5,2,nt
CCc1ccc(NC(=O)c2sc3nc4n(c(=O)c3c2C)CCC4)cc1,44*,-1,34,-11,4,12
CC(C)Cn1c(N)c(C(=O)COC(=O)c2cccn2C)c(=O)n(C)c1=O,13,0,25,7,2,nt
c1csc(-c2nn3c(C4COc5ccccc5O4)nnc3s2)c1 (stereo not drawn),17,3,43,30,6,nt
Cc1cc(C)n(-c2nc(NCCO)c3c4c(sc3n2)CCCC4)n1,36,3,49,25,3,nt
Cc1cnccc1CN(C)Cc1cn(C)nc1-c1cccc(Cl)c1,7,-8,15,17,1,nt
CN(C)CCNc1c2c(c(C#N)c3nc4ccccc4n13)CCCC2,2,1,-20,-8,-1,nt
COc1ccc(C(=O)NCc2ccco2)cc1S(=O)(=O)NC1CC1,1,-1,-7,3,2,nt
CCNC(=S)NNC(=O)c1cc(-c2cccnc2)nc2ccccc12,55*,0,45,34,0,41*
Nc1nc(-c2ccc(Br)cc2)cs1,56*,3,44,32,6,46*
C=CC[C@@H]1Cc2c(Br)ccc(Br)c2[C@@H](CC=C)N1,41*,-1,29,-2,0,28
SMILES,tim10-1 inh,XBP1 UPR activ,tim23-1 inh,TIM10 inh,CHOP UPR activ,tim10-1 conf
CCOC(=O)C1=C(C)NC(C)=C(C(=O)OCC)C1/C=C/c1ccccc1OC,11,0,23,24,6,nt
CN(Cc1ccccc1)S(=O)(=O)c1ccc2c(c1)OCCO2,42*,0,41,36,-1,24
O=C(Cn1c2ccccc2c(=O)c2ccccc21)Nc1ccccc1F,20,0,2,-13,0,nt
CC1CC1C(=O)OCC(=O)Nc1cc(S(=O)(=O)N2CCCCC2)ccc1Cl (stereo not drawn),9,1,13,14,0,nt
O=C(C1CCN(S(=O)(=O)c2ccccc2)CC1)N1CCC1,1,-2,2,-3,1,nt
Oc1c(Br)cc(Cl)cc1C=Nc1ccc(N2CCOCC2)cc1,27,-2,36,13,-1,nt
O=C1[C@H]2[C@@H](C(=O)N1c1cc(Cl)cc(Cl)c1)[C@]1(C(=O)Nc3ccccc31)N1CCC[C@@H]21,45*,-2,31,13,0,26
CCOC(=O)C1=C(C)n2c(s/c(=C3\C(=O)Nc4ccccc43)c2=O)=NC1c1ccc(OC)cc1 (stereo not drawn),16,16,32,15,4,nt
Nc1ccc(NC(=O)c2cccs2)cc1,-20,0,5,-6,0,nt
O=C(Nc1cccc2ccccc12)c1ccccc1,21,-3,13,-1,3,nt
Cc1c(NC(=O)/C(C#N)=C/c2ccc(-c3ccc(Cl)c(Cl)c3)o2)c(=O)n(-c2ccccc2)n1C,43*,2,29,33,5,28*
O=C(NCCc1ccccc1)c1c(O)c2ccccc2[nH]c1=O,-43,1,31,3,5,nt
O=C1c2ccccc2C(=O)C1(O)O,-15,1,-11,1,0,nt
Cc1ccc(S(=O)(=O)N2CCN(C(=O)CC(C)n3nc(C)c(Cl)c3C)CC2)cc1C (stereo not drawn),23,-5,6,4,1,nt
CCCOc1ccccc1/C=C1\SC(N2CCCCC2)=NC1=O,42*,4,43,17,3,33*
CC(C)(O)C#Cc1ccc(C(=O)N2CCN(c3ccc(Cl)cc3)CC2)cc1,49*,-3,35,27,-1,40*
O=C(CN1CCN(c2nc(-c3ccc(F)cc3)cs2)CC1)Nc1ccc2c(c1)OCO2,46*,-3,27,6,0,27
N#Cc1ccccc1S(=O)(=O)N1CCN(C(=O)C2CCC2)CC1,97*,-3,-2,-2,-1,4
CCOc1ccc(NC(=O)CCN2CCN(S(=O)(=O)c3ccc(F)cc3)CC2)cc1,9,-3,14,8,-1,nt
COc1ccc(C(=O)c2ccc(OC)cc2O)c(O)c1,41*,0,21,15,3,36*
CCc1cccc(C)c1NC(=S)NCCc1c(C)[nH]c2ccc(C)cc12,41*,2,33,15,-1,26
O=C(CN1CCN(S(=O)(=O)N2CCCCC2)CC1)Nc1ccc(Cl)c(Cl)c1,17,0,27,14,1,nt
CCc1ccc2[nH]c3nc(SCCN4CCOCC4)nnc3c2c1,13,-3,12,1,-2,nt
